Experimental data as given in article PMC4339026 (Biopolymers, 2014).
“Also recorded” adds a separate entry of the source.

Legend:
Format in all cases: biochemical
meprin α = target: T1, meprin α (Homo sapiens, UniProt Q16819); assay: Meprin α HTS FRET assay, dose response; settings: read-out: IC50 Meprin α; selectivity testing; n = 3 Mean ± SD
T1 sequence (Q16819 66-653 limits assumed): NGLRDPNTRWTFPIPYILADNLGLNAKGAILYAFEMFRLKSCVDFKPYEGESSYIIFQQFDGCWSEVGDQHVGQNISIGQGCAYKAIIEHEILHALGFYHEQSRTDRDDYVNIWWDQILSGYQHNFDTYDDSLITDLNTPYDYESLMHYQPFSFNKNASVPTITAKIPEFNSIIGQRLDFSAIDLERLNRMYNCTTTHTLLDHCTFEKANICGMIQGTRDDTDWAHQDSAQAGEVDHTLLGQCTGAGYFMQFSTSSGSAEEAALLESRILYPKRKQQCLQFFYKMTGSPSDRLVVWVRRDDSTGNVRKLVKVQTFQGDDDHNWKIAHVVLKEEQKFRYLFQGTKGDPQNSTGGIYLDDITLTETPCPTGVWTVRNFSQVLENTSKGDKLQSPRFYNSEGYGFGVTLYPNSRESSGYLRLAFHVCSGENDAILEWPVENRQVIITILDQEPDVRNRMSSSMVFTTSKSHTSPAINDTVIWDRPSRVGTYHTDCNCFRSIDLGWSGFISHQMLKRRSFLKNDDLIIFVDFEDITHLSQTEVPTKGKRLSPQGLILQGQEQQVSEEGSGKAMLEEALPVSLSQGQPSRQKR
Summary of the method: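 Recombinant human Strep-tagged meprin α was expressed in baculovirus-infected BTI-TN-5B1-4 cells, trypsin-activated, then freed of trypsin. It was used as a 2x solution at 2.6 nM in 50 mM Hepes, 0.01% Brij-35, pH 7.5. Test compound was pre-incubated 30 min at RT, then 2x (MCA)-YVADAPK-(K-ε-DNP) at 20 μM was added for 1 h at RT. Read at ex 324/em 393 nm. 3-fold dilutions in quadruplicate; 4-parameter fit; 0.1% or 1.0% DMSO.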

meprin β [1] = target: T2, meprin β (Homo sapiens, UniProt Q16820); assay: Meprin β HTS FRET assay, dose response
T2 sequence (Q16820 62-614 limits assumed): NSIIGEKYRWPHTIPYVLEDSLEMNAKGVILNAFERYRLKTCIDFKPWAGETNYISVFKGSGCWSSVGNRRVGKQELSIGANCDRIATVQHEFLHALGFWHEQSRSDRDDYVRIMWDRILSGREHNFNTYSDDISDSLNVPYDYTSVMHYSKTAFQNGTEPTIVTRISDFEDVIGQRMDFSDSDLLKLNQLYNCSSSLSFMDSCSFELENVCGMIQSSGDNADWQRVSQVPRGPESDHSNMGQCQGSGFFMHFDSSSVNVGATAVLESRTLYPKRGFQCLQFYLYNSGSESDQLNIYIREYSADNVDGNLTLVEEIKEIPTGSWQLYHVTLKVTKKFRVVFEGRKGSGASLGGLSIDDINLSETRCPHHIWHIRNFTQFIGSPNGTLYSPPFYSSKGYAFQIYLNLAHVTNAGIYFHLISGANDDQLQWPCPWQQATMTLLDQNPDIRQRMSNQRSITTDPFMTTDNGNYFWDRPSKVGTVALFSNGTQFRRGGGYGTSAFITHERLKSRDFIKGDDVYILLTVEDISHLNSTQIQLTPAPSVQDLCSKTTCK
Summary of the method: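 Trypsin-activated meprin β (trypsin removed on immobilized ovomucoid) in 50 mM Hepes, 0.01% Brij-35, pH 7.5, added as 2x (0.15 nM) solution. Pin-transferred inhibitor was preincubated 30 min at RT. 2x (20 μM) (MCA)-EDEDED-(K-ε-DNP) was then added, run 1 h at RT, and read at ex 324/em 393 nm. A 3-fold dilution series was run in quadruplicate, and % inhibition was fitted with a 4-parameter equation. DMSO final was 0.1% or 1.0%.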

MMP-2 = target: T3, MMP-2 (Homo sapiens, UniProt P08253); assay: Selectivity testing against zinc metalloproteases: MMP-2; settings: read-out: IC50 MMP-2; n = 3 Mean ± SD
T3 sequence (P08253 110-660): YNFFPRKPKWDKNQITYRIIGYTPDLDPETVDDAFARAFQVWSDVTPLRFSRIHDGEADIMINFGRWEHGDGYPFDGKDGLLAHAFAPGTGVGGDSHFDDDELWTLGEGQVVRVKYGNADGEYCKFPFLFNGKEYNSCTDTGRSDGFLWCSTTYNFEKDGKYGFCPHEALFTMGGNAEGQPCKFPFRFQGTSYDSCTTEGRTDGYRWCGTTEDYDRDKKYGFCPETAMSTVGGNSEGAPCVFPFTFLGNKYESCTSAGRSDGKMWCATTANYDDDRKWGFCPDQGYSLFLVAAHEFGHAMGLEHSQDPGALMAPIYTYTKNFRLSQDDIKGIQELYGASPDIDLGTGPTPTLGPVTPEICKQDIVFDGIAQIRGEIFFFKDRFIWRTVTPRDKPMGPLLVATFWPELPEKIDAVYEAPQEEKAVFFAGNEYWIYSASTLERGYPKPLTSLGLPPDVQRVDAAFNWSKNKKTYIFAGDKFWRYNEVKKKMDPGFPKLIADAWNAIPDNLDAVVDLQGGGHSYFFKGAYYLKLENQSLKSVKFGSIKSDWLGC

MMP-13 = MMP-13 (Homo sapiens, UniProt P45452); assay: Selectivity testing against zinc metalloproteases: MMP-13; settings: read-out: IC50 MMP-13; n = 3 Mean ± SD
MMP-14 = MMP-14 (Homo sapiens, UniProt P50281); assay: Selectivity testing against zinc metalloproteases: MMP-14; settings: read-out: IC50 MMP-14; n = 3 Mean ± SD
meprin β [2] = target: T2, meprin β; assay: Meprin β inhibition kinetics / enzyme kinetics
Summary of the method: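 Trypsin-activated meprin β at 1 nM was run with (MCA)-EDEDED-(K-ε-DNP) 0.5–25 μM plus varying inhibitor concentrations in 50 mM Hepes, 0.01% Brij-35, pH 7.5, at 25 °C. Fluorescence was read at ex 324/em 393 nm. Rates came from the linear portion of the progress curves. Ki and Ki′ came from nonlinear regression with a mixed-inhibition model. Mechanism came from the alpha parameter and was checked with Lineweaver-Burk plots.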

meprin β [3] = target: T2, meprin β; assay: Meprin β LOPAC pilot screen; settings: 18 μM

With `O=C(Nc1cc(C(=O)Nc2ccc(S(=O)(=O)O)cc2S(=O)(=O)O)cc(C(=O)Nc2ccc(S(=O)(=O)O)cc2S(=O)(=O)O)c1)Nc1cc(C(=O)Nc2ccc(S(=O)(=O)O)cc2S(=O)(=O)O)cc(C(=O)Nc2ccc(S(=O)(=O)O)cc2S(=O)(=O)O)c1` [NF449, 4,4′,4″,4‴-[Carbonyl-bis[imino-5,1,3-benzenetriylbis-(carbonyl-imino)]]tetrakis(benzene-1,3-disulfonic acid)] as the compound, how does the IC50 (meprin α) read?
The IC50 was greater than 100 µM.

And the “meprin β dose response behaviour” value (meprin β [1]; dose response experiment, data not shown)?
Its value is “did not exhibit the same effect”.

What about the “potency differential meprin β versus meprin α” value (meprin β [1]; ratio of IC50 values) of the same compound?
Its value is greater than 1000 fold.

What about the “selectivity ratio meprin β versus MMP-8” value (meprin β [1]; ratio of IC50 values) of the same compound?
The value was “approximately 12 fold”.

What about the IC50 (meprin β [1]; read-out: IC50 Meprin β, selectivity testing, n = 3 Mean ± SD) of the same compound?
Its IC50 is 0.07 ± 0.005 µM.

What about the IC50 (MMP-2) of the same compound?
The IC50 was 6 ± 0.5 µM.

What about the IC50 (MMP-13) of the same compound?
The IC50 was 40 ± 3 µM.

What about the IC50 (MMP-14) of the same compound?
The IC50 was 18 ± 1.5 µM.

What about the “Ki lower than IC50, fold” value (meprin β [2]; meprin β Ki versus HTS IC50) of the same compound?
The value was 3 fold.

What about the “α = Ki/Ki′” value (meprin β [2]; mixed-model inhibition, non-linear regression) of the same compound?
The value was 3.6 ± 4.3.

And the “mechanism of inhibition of meprin β” value (meprin β [2]; non-linear regression and Lineweaver-Burke plots)?
The value was “mixed competitive/non-competitive inhibition modality; also recorded: competitive mechanism with elements of non-competitive inhibition”.

And the Ki (meprin β [2]; read-out: Ki meprin β, substrate (MCA)-EDEDED-(K-ε-DNP), mixed inhibition model)?
The Ki was 0.022 ± 0.0096 µM.

And the “% inhibition meprin β in pilot screen” value (meprin β [3])?
The value was “negative inhibition values”.

And the “meprin β LOPAC pilot screen outcome” value (meprin β [3]; hit cutoff 25% inhibition)?
Its value is “selective hits”.
